Measurements: ChEMBL document CHEMBL1909578, “New diarylureas and diarylamides containing 1,3,4-triarylpyrazole scaffold: Synthesis, antiproliferative evaluation against melanoma cell lines, ERK kinase inhibition, and molecular docking studies” (Eur J Med Chem, 2011)

Tests used:
UACC-62 = assay: Antiproliferative activity against human UACC62 cells after 48 hrs by SRB assay; format: functional, cell-based; settings: UACC-62, 48 h
Method in brief: (§1)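 NCI melanoma panel grown in RPMI 1640 with 5% FBS and 2 mM glutamine. Seeded at 5000–40,000 cells/well, then 24 h before dosing, with time-zero plates fixed. Five concentrations (10-fold or 1/2-log dilutions from DMSO stock) for 48 h. Cells TCA-fixed, stained with 0.4% SRB, read at 515 nm. IC50 is 50% reduction in net protein increase, from (Ti−Tz)/(C−Tz).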

LOX IMVI = assay: Antiproliferative activity against human LOXIMVI cells after 48 hrs by SRB assay; format: functional, cell-based; method in brief: as §1
MDA-MB-435 = assay: Antiproliferative activity against human MDA-MB-435 cells after 48 hrs by SRB assay; format: functional, cell-based; settings: MDA-MB-435, 48 h; method in brief: as §1
[1] = Antiproliferative activity against human A375P cells after 48 hrs by MTT assay; format: functional, cell-based
Method in brief: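 A375P cells grown in DMEM with 10% FBS and 1% penicillin/streptomycin at 37 °C, 5% CO2. Cells detached with 0.05% trypsin-0.02% EDTA, seeded at 5×10^3 cells/well, and left 24 h. Then exposed for 48 h to 12-point 3-fold serial dilutions. Viability read by MTT reduction, absorbance at 590 nm. IC50 derived from the concentration-response curve.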

UACC-257 = assay: Antiproliferative activity against human UACC257 cells after 48 hrs by SRB assay; format: functional, cell-based; settings: UACC-257, 48 h; method in brief: as §1
SK-MEL-2 = assay: Antiproliferative activity against human SK-MEL-2 cells after 48 hrs by SRB assay; format: functional, cell-based; settings: SK-MEL-2, 48 h; method in brief: as §1
SK-MEL-5 = assay: Antiproliferative activity against human SK-MEL-5 cells after 48 hrs by SRB assay; format: functional, cell-based; settings: SK-MEL-5, 48 h; method in brief: as §1
M14 = assay: Antiproliferative activity against human M14 cells after 48 hrs by SRB assay; format: functional, cell-based; settings: M14, 48 h; method in brief: as §1
SK-MEL-28 = assay: Antiproliferative activity against human SK-MEL-28 cells after 48 hrs by SRB assay; format: functional, cell-based; settings: SK-MEL-28, 48 h; method in brief: as §1
[2] = molecular target: Mitogen-activated protein kinase; ERK1/ERK2 (Homo sapiens) (UniProt P27361+P28482); assay: Inhibition of ERK1/2 phosphorylation in human A375P cells after 24 hrs by immunoblotting; format: cell-based
Mitogen-activated protein kinase; ERK1/ERK2 (Homo sapiens), sequence (P27361 whole entry, looked up): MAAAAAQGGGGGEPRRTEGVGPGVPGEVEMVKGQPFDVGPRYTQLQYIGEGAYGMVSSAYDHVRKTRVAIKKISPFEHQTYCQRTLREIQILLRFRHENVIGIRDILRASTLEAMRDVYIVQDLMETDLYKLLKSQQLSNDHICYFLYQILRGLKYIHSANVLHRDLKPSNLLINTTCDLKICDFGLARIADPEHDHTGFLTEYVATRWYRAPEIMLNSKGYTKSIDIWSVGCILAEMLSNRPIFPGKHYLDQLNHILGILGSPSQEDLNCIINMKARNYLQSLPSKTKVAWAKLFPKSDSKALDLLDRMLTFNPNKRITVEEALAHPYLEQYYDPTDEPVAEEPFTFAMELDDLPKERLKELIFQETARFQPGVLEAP
Mitogen-activated protein kinase; ERK1/ERK2 (Homo sapiens), sequence (P28482 whole entry, looked up): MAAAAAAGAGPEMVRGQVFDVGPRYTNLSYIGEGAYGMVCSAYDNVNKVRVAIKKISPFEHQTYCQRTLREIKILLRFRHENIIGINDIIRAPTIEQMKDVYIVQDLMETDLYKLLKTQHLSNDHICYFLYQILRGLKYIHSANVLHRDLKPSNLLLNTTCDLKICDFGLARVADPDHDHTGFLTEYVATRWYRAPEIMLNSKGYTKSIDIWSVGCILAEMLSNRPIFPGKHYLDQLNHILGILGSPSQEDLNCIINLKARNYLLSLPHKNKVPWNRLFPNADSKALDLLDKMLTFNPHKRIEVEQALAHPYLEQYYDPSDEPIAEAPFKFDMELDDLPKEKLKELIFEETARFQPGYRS
Method in brief: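 A375P melanoma cells treated with 1, 3 and 10 μM compound for 24 h. Lysed in RIPA buffer, sonicated, centrifuged, and protein quantified by DC assay. Lysates run on SDS-PAGE and immunoblotted for phospho-ERK1/2, with β-actin as loading reference.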

| SMILES | IC50 (UACC-62) [nM] | IC50 (LOX IMVI) [nM] | IC50 (MDA-MB-435) [nM] | IC50 [1] [nM] | IC50 (UACC-257) [nM] | IC50 (SK-MEL-2) [nM] | IC50 (SK-MEL-5) [nM] | IC50 (M14) [nM] | IC50 (SK-MEL-28) [nM] | inhibition [2] |
| --- | --- | --- | --- | --- | --- | --- | --- | --- | --- | --- |
| O=C(Nc1ccc(-n2cc(-c3ccncc3)c(-c3ccc(Cl)c(O)c3)n2)cc1)c1ccc(Cl)c(Cl)c1 | 3220 | 1450 | 2730 | 6700 | 4740 | 4050 | 1150 | 2350 | 2940 | Dose-dependent effect |
| COc1cc(-c2nn(-c3ccc(NC(=O)Nc4ccc(Cl)c(C(F)(F)F)c4)cc3)cc2-c2ccncc2)ccc1Cl | 1770 | 1430 | 1600 | 14000 | 1640 | 1630 | 1570 | 1740 | 1880 |  |
| O=C(Nc1ccc(-n2cc(-c3ccncc3)c(-c3ccc(Cl)c(O)c3)n2)cc1)Nc1cc(C(F)(F)F)cc(C(F)(F)F)c1 | 2230 | 1630 | 1770 | > 20000 | 2010 | 1800 | 1670 | 1760 | 2010 |  |
| O=C(Nc1ccc(-n2cc(-c3ccncc3)c(-c3ccc(Cl)c(O)c3)n2)cc1)c1cc(Cl)cc(Cl)c1 | 2730 | 1190 | 3780 | 6800 | 5700 | 6910 | 1400 | 1510 | 2750 |  |
| O=C(Nc1ccc(-n2cc(-c3ccncc3)c(-c3ccc(Cl)c(O)c3)n2)cc1)c1cc(C(F)(F)F)cc(C(F)(F)F)c1 | 14400 | 2540 | 4110 | > 20000 | 8940 | 6600 | 1550 | 6340 | 4880 |  |
| COc1cc(-c2nn(-c3ccc(NC(=O)Nc4ccc(Cl)c(Cl)c4)cc3)cc2-c2ccncc2)ccc1Cl | 3350 | 1980 | 2870 | > 20000 | 3170 | 3440 | 2840 | 2560 | 3940 |  |
| O=C(Nc1ccc(-n2cc(-c3ccncc3)c(-c3ccc(Cl)c(O)c3)n2)cc1)c1ccc(Cl)c(C(F)(F)F)c1 | 2030 | 360 | 1200 | 6800 | 2550 | 1580 | 1070 | 840 | 1080 |  |
| COc1cc(-c2nn(-c3ccc(NC(=O)Nc4cc(C(F)(F)F)cc(C(F)(F)F)c4)cc3)cc2-c2ccncc2)ccc1Cl | 1550 | 1630 | 1880 | 11800 | 2300 | 1700 | 1530 | 1990 | 1930 |  |
| COc1cc(-c2nn(-c3ccc(NC(=O)Nc4cccc(Cl)c4Cl)cc3)cc2-c2ccncc2)ccc1Cl |  |  |  | > 20000 |  |  |  |  |  |  |
| COc1cc(-c2nn(-c3ccc(NC(=O)c4cc(C(F)(F)F)cc(C(F)(F)F)c4)cc3)cc2-c2ccncc2)ccc1Cl |  |  |  | > 20000 |  |  |  |  |  |  |
| O=C(Nc1ccc(-n2cc(-c3ccncc3)c(-c3ccc(Cl)c(O)c3)n2)cc1)Nc1ccc(Cl)c(C(F)(F)F)c1 | 1700 | 1440 | 1320 | 14900 | 1510 | 1700 | 1530 | 1430 | 1630 |  |
| COc1cc(-c2nn(-c3ccc(NC(=O)c4ccc(Cl)c(C(F)(F)F)c4)cc3)cc2-c2ccncc2)ccc1Cl | 2180 | 1560 | 2520 | 9800 | 5830 | 3150 | 1590 | 1920 | 2800 |  |
| O=C(Nc1ccc(-n2cc(-c3ccncc3)c(-c3ccc(Cl)c(O)c3)n2)cc1)Nc1ccc(Cl)c(Cl)c1 |  |  |  | 13500 |  |  |  |  |  |  |
| COc1cc(-c2nn(-c3ccc(NC(=O)c4cc(Cl)cc(Cl)c4)cc3)cc2-c2ccncc2)ccc1Cl | 4580 | 3090 | > 100000 | > 20000 | > 100000 | > 100000 | 12000 | 7390 | > 100000 |  |
| O=C(Nc1ccc(-n2cc(-c3ccncc3)c(-c3ccc(Cl)c(O)c3)n2)cc1)Nc1cccc(Cl)c1Cl |  |  |  | 16800 |  |  |  |  |  |  |
| COc1cc(-c2nn(-c3ccc(NC(=O)c4ccc(Cl)c(Cl)c4)cc3)cc2-c2ccncc2)ccc1Cl | 6340 | 2760 | 7130 | 13000 | > 100000 | 5740 | 1650 | 22400 | 40300 |  |
| CNC(=O)c1cc(Oc2ccc(NC(=O)Nc3ccc(Cl)c(C(F)(F)F)c3)cc2)ccn1 [SORAFENIB] |  |  |  | 11500 |  |  |  |  |  |  |
